# Measured values collected from several papers.
# Lines come from different studies, so protocols differ.
# PDE4D: 3',5'-cyclic-AMP phosphodiesterase 4D (PDE4D, Homo sapiens, UniProt Q08499)
# MTNR1B: Melatonin receptor type 1B (MTNR1B, Homo sapiens, UniProt P49286)
Compound,target,assay,system,setting,quantity,value
CC(C)=CCc1cc(-c2coc3cc(O)cc(O)c3c2=O)cc(O)c1O,PDE4D,"enzyme activity, inhibitor, radiometric",,50 µM,inhibition,100%
Nc1ncc(-c2nc(N3CCOCC3)nc(N3CCOCC3)n2)c(C(F)F)n1,"Non-receptor tyrosine-protein kinase TNK1 (TNK1, Homo sapiens, UniProt Q13470)","binding, competition with immobilised ligand",,10 µM,remaining binding,83%
COc1ccc2cccc(C(CO)CNC(=O)CF)c2c1 (stereo not drawn),MTNR1B,"GTPγS binding, agonist, radiometric",,cell membranes,Emax,99%
COc1cc(O)ccc1/C=C/C(=O)c1ccc(O)cc1,PDE4D,"enzyme activity, inhibitor, radiometric",,5 µM,inhibition,-1.92%
CC[C@H](C)[C@@H]1NC(=O)[C@@H]2CSSC[C@H](NC(=O)[C@@H](NC(=O)CN)[C@@H](C)O)C(=O)N[C@@H](CC(N)=O)C(=O)N[C@@H]([C@@H](C)O)C(=O)N3CCC[C@H]3C(=O)NCC(=O)N[C@H]3CSSC[C@H](NC(=O)[C@H](CCSC)NC(=O)[C@H](CC(C)C)NC(=O)[C@H](CCCNC(=N)N)NC(=O)CNC(=O)CNC(=O)[C@H](CC(=O)O)NC1=O)C(=O)NCC(=O)N[C@@H](CCC(=O)O)C(=O)N[C@@H]([C@@H](C)O)C(=O)N[C@H](C(=O)N[C@H](C(=O)NCC(=O)O)C(C)C)CSSC[C@H](NC(=O)[C@H]([C@@H](C)O)NC3=O)C(=O)N[C@@H](CO)C(=O)N[C@@H](Cc1c[nH]c3ccccc13)C(=O)N1CCC[C@H]1C(=O)N[C@@H](C(C)C)C(=O)N2,"Prothrombin (F2, Homo sapiens, UniProt P00734)","binding, SPR",,,koff,~0.001 s⁻¹
O=C(O)c1ccccc1O,PDE4D,"enzyme activity, inhibitor, radiometric",,50 µM,inhibition,3.34%
NC(=O)c1cccc(-c2cccc(OC(=O)NC3CCCCC3)c2)c1,"Liver carboxylesterase 1 (CES1, Homo sapiens, UniProt P23141)","enzyme activity, inhibitor",,pH 7.4,kinact/KI,4500 M⁻¹ s⁻¹
COc1ncccc1-c1cnn2ccc(N3CCN(C(=O)OC(C)C)CC3)nc12,"Serine/threonine-protein kinase MAK (MAK, Homo sapiens, UniProt P20794)","binding, competition with immobilised ligand",,1 µM,remaining binding,100%
CCN(CC)CCCC[C@H](NC(=O)[C@H](CC(C)C)NC(=O)[C@H](C)NC(=O)[C@H](Cc1ccccc1)NC(=O)c1ccc(C(C)(C)C)cc1)C(=O)N[C@@H](CO)C(=O)OC,"Prostaglandin E2 receptor EP4 subtype (PTGER4, Homo sapiens, UniProt P35408)","ligand displacement, radioligand",,10 µM,remaining binding,95.2%
C[C@@]12C[C@@]3(O)O[C@@H](O1)[C@]1(COC(=O)c4ccccc4)[C@H]3C[C@@]12O[C@@H]1O[C@H](CO)[C@@H](O)[C@H](O)[C@H]1O,PDE4D,"enzyme activity, inhibitor, radiometric",,50 µM,inhibition,2.88%
COc1ccc2[nH]cc(CCNC(=O)CI)c2c1,MTNR1B,"β-arrestin recruitment, agonist",MT2,90 min,Emax,92%
Cc1nn(C)cc1-c1nc2c(N3CCN(Cc4ccc(Cl)cc4)CC3)c(Cl)cnc2[nH]1,"Mitogen-activated protein kinase 7 (MAPK7, Homo sapiens, UniProt Q13164)","binding, competition with immobilised ligand",,1 µM,remaining binding,100%
